Values after ≈ are worked out from the molar mass of the structure shown. Active and inactive are the calls of the source. The rule behind the calls is not given here.
Legend:
[1] = test system: Staphylococcus aureus; assay: Antibacterial activity against Staphylococcus aureus N315 after 14 to 16 hrs by broth dilution method; format: functional
In short: (§1)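 CLSI broth dilution in cation-adjusted Mueller-Hinton broth with serial twofold dilutions, with or without spermine or spermidine added. Overnight cultures were diluted in saline to OD600 0.1–0.12, and about 10^5 CFU were inoculated. Incubation was 14–16 h at 37°C. MIC was confirmed in three independent experiments. E. coli acrA mutants were tested with 1 mM spermine; P. aeruginosa isolates with 1 mM spermine or 20 mM spermidine.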

[2] = test system: Staphylococcus aureus; assay: Antibacterial activity against Staphylococcus aureus Mu50 after 14 to 16 hrs by broth dilution method; format: functional
[3] = test system: Pseudomonas aeruginosa; assay: Antibacterial activity against Pseudomonas aeruginosa M38100B after 14 to 16 hrs by broth dilution method; format: functional
[4] = test system: Pseudomonas aeruginosa; assay: Antibacterial activity against Pseudomonas aeruginosa F66336 after 14 to 16 hrs by broth dilution method; format: functional
[5] = test system: Escherichia coli; assay: Antibacterial activity against Escherichia coli K12 after 14 to 16 hrs by broth dilution method; format: functional
[6] = test system: Pseudomonas aeruginosa; assay: Antibacterial activity against Pseudomonas aeruginosa M37310 after 14 to 16 hrs by broth dilution method; format: functional
[7] = test system: Pseudomonas aeruginosa; assay: Antibacterial activity against Pseudomonas aeruginosa T15464 after 14 to 16 hrs by broth dilution method; format: functional; in short: as §1
[8] = test system: Pseudomonas aeruginosa; assay: Antibacterial activity against Pseudomonas aeruginosa PAO1 assessed as inhibition of bacterial population at 64 ug/ml after 48 hrs; format: functional, organism-based
In short: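 Population analysis: overnight 37°C cultures adjusted to 1 x 10^8 to 5 x 10^8 CFU/ml, diluted, 100 µl spread on LB plates with twofold serial dilutions of antibiotic with or without 1 mM spermine, plus LB alone; colonies counted after 48 h at 37°C; triplicate experiments.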

[9] = test system: Pseudomonas aeruginosa; assay: Antibacterial activity against Pseudomonas aeruginosa T2095 after 14 to 16 hrs by broth dilution method; format: functional
[10] = test system: Pseudomonas aeruginosa; assay: Antibacterial activity against streptomycin-resistant Pseudomonas aeruginosa DK100 after 14 to 16 hrs by broth dilution method; format: functional; in short: as §1
[11] = test system: Pseudomonas aeruginosa; assay: Antibacterial activity against Pseudomonas aeruginosa F4980 after 14 to 16 hrs by broth dilution method; format: functional; in short: as §1
[12] = test system: Pseudomonas aeruginosa; assay: Antibacterial activity against Pseudomonas aeruginosa M22152 after 14 to 16 hrs by broth dilution method; format: functional; in short: as §1
[13] = test system: Escherichia coli; assay: Antibacterial activity against Escherichia coli N43 acrA mutant assessed as inhibition of AcrAB efflux pump after 14 to 16 hrs by broth dilution method; format: functional; in short: as §1
[14] = test system: Pseudomonas aeruginosa; assay: Antibacterial activity against Pseudomonas aeruginosa H4563 after 14 to 16 hrs by broth dilution method; format: functional
[15] = test system: Staphylococcus aureus; assay: Antibacterial activity against Staphylococcus aureus ATCC 3556 after 14 to 16 hrs by broth dilution method; format: functional
[16] = test system: Escherichia coli; assay: Antibacterial activity against Escherichia coli N818 delta acrA mutant assessed as inhibition of AcrAB efflux pump after 14 to 16 hrs by broth dilution method; format: functional; in short: as §1
[17] = test system: Pseudomonas aeruginosa; assay: Antibacterial activity against Pseudomonas aeruginosa T6268 after 14 to 16 hrs by broth dilution method; format: functional
[18] = test system: Escherichia coli; assay: Antibacterial activity against Escherichia coli W4573 assessed as inhibition of AcrAB efflux pump after 14 to 16 hrs by broth dilution method; format: functional
[19] = test system: Pseudomonas aeruginosa; assay: Antibacterial activity against Pseudomonas aeruginosa PAO1 after 14 to 16 hrs by broth dilution method; format: functional
[20] = test system: Pseudomonas aeruginosa; assay: Antibacterial activity against Pseudomonas aeruginosa M38100A after 14 to 16 hrs by broth dilution method; format: functional
[21] = test system: Escherichia coli; assay: Antibacterial activity against Escherichia coli K10 after 14 to 16 hrs by broth dilution method; format: functional
[22] = test system: Pseudomonas aeruginosa; assay: Antibacterial activity against streptomycin and gentamycin-resistant Pseudomonas aeruginosa DK101 containing oprD mutant after 14 to 16 hrs by broth dilution method; format: functional; in short: as §1
[23] = test system: Salmonella typhimurium; assay: Antibacterial activity against Salmonella enterica serovar Typhimurium LT2 after 14 to 16 hrs by broth dilution method; format: functional, Salmonella enterica subsp. enterica serovar Typhimurium
[24] = test system: Escherichia coli; assay: Antibacterial activity against Escherichia coli C921-61 after 14 to 16 hrs by broth dilution method; format: functional
[25] = test system: Pseudomonas aeruginosa; assay: Antibacterial activity against Pseudomonas aeruginosa DK101 containing pAU48 expressing oprD after 14 to 16 hrs by broth dilution method; format: functional
[26] = test system: Pseudomonas aeruginosa; assay: Antibacterial activity against Pseudomonas aeruginosa T5177 after 14 to 16 hrs by broth dilution method; format: functional; in short: as §1
[27] = test system: Staphylococcus aureus; assay: Antibacterial activity against Staphylococcus aureus Mu50 at 20 ug/ml after 12 hrs by time kill assay; format: functional, organism-based
In short: (§2)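 Time-kill: overnight MH broth cultures were diluted in saline to OD600 0.08–0.12, and 1 x 10^5 to 5 x 10^5 CFU went into 1 ml MH broth with or without antibiotic and/or 1 mM spermine. Static incubation at 37°C. Timed 100 µl aliquots were plated on LB neat or after 10-fold dilutions, and colonies counted after 18–24 h at 37°C.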

[28] = test system: Staphylococcus aureus; assay: Antibacterial activity against Staphylococcus aureus Mu50 assessed as inhibition of bacterial population at greater than 512 ug/ml after 48 hrs; format: functional, organism-based
[29] = test system: Staphylococcus aureus; assay: Antibacterial activity against Staphylococcus aureus Mu50 assessed as inhibition of bacterial population at 128 ug/ml after 48 hrs; format: functional, organism-based
[30] = test system: Staphylococcus aureus; assay: Antibacterial activity against Staphylococcus aureus N315 at 20 ug/ml after 12 hrs by time kill assay; format: functional, organism-based; in short: as §2

Question: CC1(C)S[C@@H]2[C@H](NC(=O)C(C(=O)O)c3ccccc3)C(=O)N2[C@H]1C(=O)O (stereo partly specified) [CARBENICILLIN] was tested. Which MIC [1] did it give?
Answer: Its MIC is 32 µg/mL (≈ 84.6 µM).

Question: And the MIC [2]?
Answer: Its MIC is ≥ 512 µg/mL.

Question: What about the MIC [3] of the same compound?
Answer: The MIC was 1020 µg/mL (≈ 2710 µM).

Question: What about the MIC [4] of the same compound?
Answer: Its MIC is 256 µg/mL (≈ 677 µM).

Question: And the MIC [5]?
Answer: Its MIC is 16 µg/mL (≈ 42.3 µM).

Question: And the MIC [6]?
Answer: The MIC was 1020 µg/mL (≈ 2710 µM).

Question: And the MIC [7]?
Answer: The MIC was > 1020 µg/mL.

Question: And the Activity [8]?
Answer: Its Activity is “Active”.

Question: And the MIC [9]?
Answer: Its MIC is 256 µg/mL (≈ 677 µM).

Question: And the MIC [10]?
Answer: The MIC was 64 µg/mL (≈ 169 µM).

Question: What about the MIC [11] of the same compound?
Answer: The MIC was 256 µg/mL (≈ 677 µM).

Question: What about the MIC [12] of the same compound?
Answer: Its MIC is > 1020 µg/mL.

Question: What about the MIC [13] of the same compound?
Answer: The MIC was 4 µg/mL (≈ 10.6 µM).

Question: What about the MIC [14] of the same compound?
Answer: Its MIC is > 1020 µg/mL.

Question: And the MIC [15]?
Answer: The MIC was 1 µg/mL (≈ 2.64 µM).

Question: And the MIC [16]?
Answer: Its MIC is 2 µg/mL (≈ 5.29 µM).

Question: And the MIC [17]?
Answer: Its MIC is 16 µg/mL (≈ 42.3 µM).

Question: And the MIC [18]?
Answer: The MIC was 16 µg/mL (≈ 42.3 µM).

Question: What about the MIC [19] of the same compound?
Answer: Its MIC is 64 µg/mL (≈ 169 µM).

Question: And the MIC [20]?
Answer: Its MIC is 16 µg/mL (≈ 42.3 µM).

Question: What about the MIC [21] of the same compound?
Answer: Its MIC is 32 µg/mL (≈ 84.6 µM).

Question: And the MIC [22]?
Answer: The MIC was 64 µg/mL (≈ 169 µM).

Question: What about the MIC [23] of the same compound?
Answer: Its MIC is 8 µg/mL (≈ 21.1 µM).

Question: And the MIC [24]?
Answer: Its MIC is 16 µg/mL (≈ 42.3 µM).

Question: And the MIC [25]?
Answer: The MIC was 64 µg/mL (≈ 169 µM).

Question: What about the MIC [26] of the same compound?
Answer: Its MIC is > 1020 µg/mL.

Question: Cc1onc(-c2ccccc2)c1C(=O)N[C@@H]1C(=O)N2[C@@H]1SC(C)(C)[C@@H]2C(=O)O [OXACILLIN] was tested. Which MIC [1] did it give?
Answer: Its MIC is 16 µg/mL (≈ 39.9 µM).

Question: What about the MIC [2] of the same compound?
Answer: Its MIC is 512 µg/mL (≈ 1280 µM).

Question: What about the MIC [5] of the same compound?
Answer: Its MIC is 512 µg/mL (≈ 1280 µM).

Question: What about the Activity [27] of the same compound?
Answer: Its Activity is “inactive”.

Question: And the Activity [28]?
Answer: The Activity was “Active”.

Question: And the Activity [29]?
Answer: The Activity was “inactive”.

Question: What about the MIC [15] of the same compound?
Answer: The MIC was 0.12 µg/mL (≈ 0.299 µM).

Question: And the Activity [30]?
Answer: Its Activity is “inactive”.

Question: What about the MIC [23] of the same compound?
Answer: The MIC was 256 µg/mL (≈ 638 µM).

Question: What about the MIC [24] of the same compound?
Answer: The MIC was 512 µg/mL (≈ 1280 µM).

Reference: ChEMBL document CHEMBL1145495, “Polyamine effects on antibiotic susceptibility in bacteria” (2007)
